We go through 4 compounds from ChEMBL document CHEMBL1136508, “[3H]-methoxymethyl-MTEP and [3H]-methoxy-PEPy: potent and selective radioligands for the metabotropic glutamate subtype 5 (mGlu5) receptor” (Bioorg Med Chem Lett, 2003).

Broadly, the IC50 is the concentration that inhibits the measured activity by half. Broadly, the logD is the decadic logarithm of the distribution of all forms, ionised or not, between an organic phase and buffer at a given pH.

Data set [1] concerns the target T1, Metabotropic glutamate receptor 5 (Homo sapiens, UniProt P41594). The experiment in a line: In vitro functional potency using an automated assay employing LtK-cells stably expressing human recombinant mGlu5 receptor by measuring changes in cytosolic [Ca2+] concentration. In a few lines: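 Ltk- cells stably expressing recombinant human mGlu5 were loaded with fura-2. Glutamate-evoked rises in cytosolic Ca2+ were read by fluorescence. Concentration–response curves used 12 concentrations in duplicate wells, from two or more separate experiments.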

Data set [2] in a line: Lipophilicity (Log D) was determined. The class given is physicochemical. The settings on record: octanol/water. In a few lines:
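LogD was determined by an HPLC method.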

Data set [3] has as its target T1, Metabotropic glutamate receptor 5. The experiment in a line: Binding affinity towards human mGlu5 receptors expressed in LtK-cells. In kind it is cell-based.
For data set [4], the target named is Metabotropic glutamate receptor 5 (Rattus norvegicus, UniProt P31424). The experiment in a line: Binding affinity towards mGlu5 receptors in rat brain membranes was evaluated. In kind it is cell membranes. In a few lines: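 Displacement of [3H]-methoxy-PEPy (specific activity 67.6 Ci/mmol) binding to rat brain membranes, incubated at room temperature (equilibrium within 60 min). Nonspecific binding was defined with an unlabelled mGlu5 antagonist as cold displacer. Concentration–response curves gave IC50 values.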

Structures are written as SMILES.

T1 sequence (P41594 whole entry): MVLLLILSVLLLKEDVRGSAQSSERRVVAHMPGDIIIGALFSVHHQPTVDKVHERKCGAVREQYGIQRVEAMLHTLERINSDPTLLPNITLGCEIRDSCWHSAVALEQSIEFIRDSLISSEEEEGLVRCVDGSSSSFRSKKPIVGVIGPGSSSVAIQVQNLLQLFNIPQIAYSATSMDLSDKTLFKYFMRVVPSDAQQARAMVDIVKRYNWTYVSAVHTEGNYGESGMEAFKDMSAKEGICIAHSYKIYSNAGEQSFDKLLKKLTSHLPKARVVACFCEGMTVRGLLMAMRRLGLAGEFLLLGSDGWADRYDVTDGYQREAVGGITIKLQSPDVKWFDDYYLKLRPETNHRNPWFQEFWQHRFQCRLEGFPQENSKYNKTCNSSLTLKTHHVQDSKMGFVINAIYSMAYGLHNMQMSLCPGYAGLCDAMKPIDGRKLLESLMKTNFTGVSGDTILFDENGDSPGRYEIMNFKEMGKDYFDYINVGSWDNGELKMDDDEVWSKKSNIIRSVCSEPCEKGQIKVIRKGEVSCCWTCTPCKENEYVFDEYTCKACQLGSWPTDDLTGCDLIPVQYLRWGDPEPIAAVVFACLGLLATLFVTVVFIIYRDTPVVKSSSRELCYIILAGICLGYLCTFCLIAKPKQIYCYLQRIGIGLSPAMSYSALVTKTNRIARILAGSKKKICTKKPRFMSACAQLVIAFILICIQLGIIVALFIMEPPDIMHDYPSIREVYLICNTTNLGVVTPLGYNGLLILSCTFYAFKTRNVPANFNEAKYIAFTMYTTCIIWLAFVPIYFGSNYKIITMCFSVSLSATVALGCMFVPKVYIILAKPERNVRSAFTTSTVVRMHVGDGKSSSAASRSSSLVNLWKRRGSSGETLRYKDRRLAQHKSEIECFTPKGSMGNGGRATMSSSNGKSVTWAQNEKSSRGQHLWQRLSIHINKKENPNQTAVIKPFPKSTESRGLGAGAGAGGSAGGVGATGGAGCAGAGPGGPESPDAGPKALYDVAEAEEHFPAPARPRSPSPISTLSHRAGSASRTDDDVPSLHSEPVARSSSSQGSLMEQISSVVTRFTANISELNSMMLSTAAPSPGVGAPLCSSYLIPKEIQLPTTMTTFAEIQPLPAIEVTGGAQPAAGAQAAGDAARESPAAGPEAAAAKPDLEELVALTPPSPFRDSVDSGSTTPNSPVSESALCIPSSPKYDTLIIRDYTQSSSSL
Sequence of Metabotropic glutamate receptor 5 (Rattus norvegicus, UniProt P31424) (P31424 whole entry): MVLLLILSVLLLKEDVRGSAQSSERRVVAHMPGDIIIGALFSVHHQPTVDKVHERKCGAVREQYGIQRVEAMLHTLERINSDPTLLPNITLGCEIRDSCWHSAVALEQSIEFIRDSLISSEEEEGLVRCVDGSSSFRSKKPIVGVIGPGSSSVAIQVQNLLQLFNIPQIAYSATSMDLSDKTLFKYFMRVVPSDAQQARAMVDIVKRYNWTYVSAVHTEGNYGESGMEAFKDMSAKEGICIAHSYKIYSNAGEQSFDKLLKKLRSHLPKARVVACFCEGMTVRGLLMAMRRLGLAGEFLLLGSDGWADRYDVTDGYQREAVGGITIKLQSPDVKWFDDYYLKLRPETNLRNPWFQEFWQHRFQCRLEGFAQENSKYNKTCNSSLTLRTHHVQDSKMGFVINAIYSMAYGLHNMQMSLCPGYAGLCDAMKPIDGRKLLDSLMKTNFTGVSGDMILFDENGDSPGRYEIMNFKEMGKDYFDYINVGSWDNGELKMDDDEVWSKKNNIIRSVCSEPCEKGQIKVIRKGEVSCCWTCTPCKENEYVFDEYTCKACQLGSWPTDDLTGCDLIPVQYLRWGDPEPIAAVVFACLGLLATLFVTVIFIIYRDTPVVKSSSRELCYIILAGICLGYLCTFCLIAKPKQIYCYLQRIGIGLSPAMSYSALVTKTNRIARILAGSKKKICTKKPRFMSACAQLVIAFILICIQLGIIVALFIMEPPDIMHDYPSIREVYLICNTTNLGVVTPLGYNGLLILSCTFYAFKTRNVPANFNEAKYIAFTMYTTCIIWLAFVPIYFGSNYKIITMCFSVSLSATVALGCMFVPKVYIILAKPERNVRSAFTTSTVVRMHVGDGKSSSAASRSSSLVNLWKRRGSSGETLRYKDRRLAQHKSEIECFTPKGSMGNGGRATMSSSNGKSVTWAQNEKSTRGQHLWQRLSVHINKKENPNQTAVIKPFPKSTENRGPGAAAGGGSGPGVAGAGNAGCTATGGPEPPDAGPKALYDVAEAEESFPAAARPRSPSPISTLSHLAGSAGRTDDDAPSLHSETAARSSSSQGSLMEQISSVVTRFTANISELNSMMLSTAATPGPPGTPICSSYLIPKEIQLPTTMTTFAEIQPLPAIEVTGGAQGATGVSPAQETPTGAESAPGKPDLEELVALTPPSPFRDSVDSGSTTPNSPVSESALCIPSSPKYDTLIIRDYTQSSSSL

In the case of `COCc1cncc(C#Cc2ccccn2)c1`, in data set [1], the IC50 came to 0.019 µM. In data set [2], this compound registered a logD of 2.

On to `[3H]C([3H])([3H])OCc1cncc(C#Cc2csc(C)n2)c1`, for which the IC50 in data set [1] was found to be 0.007 µM; in data set [3] it was 0.047 µM. The logD in data set [2] worked out at 2.4.

For `[3H]C([3H])([3H])Oc1cncc(C#Cc2ccccn2)c1`, the concentration for half-maximal inhibition (IC50) was 0.001 µM in data set [1] and 0.012 µM in data set [4]. In data set [2], this compound displayed a pH-dependent lipophilicity (logD) of 2.25.

Compound `Cc1cncc(C#Cc2csc(C)n2)c1` displayed a logD in data set [2] of 2.5.
